Measurements published in ChEMBL document CHEMBL4038313, “Expanding the Antiviral Spectrum of 3-Fluoro-2-(phosphonomethoxy)propyl Acyclic Nucleoside Phosphonates: Diamyl Aspartate Amidate Prodrugs” (J Med Chem, 2017).

How the values were obtained:
[1] = test system: Human immunodeficiency virus 1; test: Antiviral activity against CXCR4-tropic HIV-1 NL4-3 infected in human TZM-bl cells assessed as inhibition of virus-induced cytopathic effect preincubated with cells for 30 mins followed by viral infection measured after 48 hrs in presence of p-24 HIV-1 Ag by luciferase reporter gene assay; type: functional, cell-based; details: Human immunodeficiency virus 1, NL4-3, TZM-bl
Outline: (§1)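 TZM-bl cells, 1 × 10^4 per well in DMEM with 10% FBS and 10 mM […], incubated 30 min at 37 °C with compound. Then HIV-1 NL4.3 (X4) or BaL (R5) added at 100 pg p24 Ag per well. After 48 h, cells lysed with luciferase substrate. Tat-induced luminescence read after 10 min dark incubation as a measure of replication.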

[2] = test system: Human immunodeficiency virus 1; test: Antiviral activity against CCR5 tropic HIV1 BaL infected in human TZM-bl cells assessed as inhibition of virus-induced cytopathic effect preincubated with cells for 30 mins followed by viral infection measured after 48 hrs in presence of p-24 HIV-1 Ag by luciferase reporter gene assay; type: functional, cell-based; details: Human immunodeficiency virus 1, BaL; outline: as §1
[3] = Cytotoxicity against human TZM-bl cells assessed as cell viability by tetrazolium dye assay; type: cell-based
[4] = test system: Human immunodeficiency virus 1; test: Antiviral activity against CCR5 tropic HIV1 BaL infected in human PHA-stimulated PBMC assessed as inhibition of viral replication by measuring reduction in p24 antigen production preincubated with cells for 30 mins followed by viral infection measured on day 10 post infection in presence of IL-2 by ELISA; type: functional; details: Human immunodeficiency virus 1, BaL
Outline: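 PBMCs stimulated with 2 μg/mL PHA for 3 days at 37 °C, then 5 × 10^5 cells/ml preincubated 30 min at 37 °C with serial compound dilutions plus 2 ng/mL IL-2. Infected with 1500 pg/well HIV-1 BaL or 500 pg/well other isolates. IL-2 re-added on days 3 and 6. Supernatant p24 Ag measured by ELISA at day 10. EC50 is 50% inhibition of replication.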

[5] = Selectivity index, ratio of CC50 for human TZM-bl cells to EC50 for CXCR4-tropic HIV-1 NL4-3 infected in human TZM-bl cells; type: toxicity, cell-based; details: read-out: Ratio CC50/EC50
[6] = Selectivity index, ratio of CC50 for human PHA-stimulated PBMC to IC50 for CXCR4-tropic HIV-1 NL4-3 infected in human PHA-stimulated PBMC
[7] = Selectivity index, ratio of CC50 for human PHA-stimulated PBMCs to IC50 for CCR5 tropic HIV1 BaL infected in human PHA-stimulated PBMC
[8] = test system: Human immunodeficiency virus 1; test: Antiviral activity against tenofovir-resistant CXCR4-tropic HIV-1 NL4-3 harboring reverse transcriptase K65R mutant infected in human MT4 cells assessed as inhibition of viral replication inhibition of virus-induced cytopathic effect after 6 days by XTT dye based assay; type: functional, cell-based; details: Human immunodeficiency virus 1, NL4-3, MT4, 144 h
Outline: (§2)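 MT-4 cells, 1 × 10^4 per well, given compound dilutions and wild-type NL4-3 or K65R NL4-3. Virus titred to give 85–95% cell killing at day 6. Incubated 6 days at 37 °C, 5% CO2. Viability read by XTT at 450/650 nm. EC50 from CPE reduction and toxicity from uninfected drug wells, by four-parameter fit. Fold change is K65R EC50 over wild-type EC50.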

[9] = test system: Human immunodeficiency virus 1; test: Selectivity ratio of EC50 for tenofovir-resistant CXCR4-tropic HIV-1 NL4-3 harboring reverse transcriptase K65R mutant infected in human MT4 cells to EC50 for CXCR4-tropic HIV-1 NL4-3 infected in human MT4 cells; type: functional; outline: as §2
Hepatitis B virus = test: Antiviral activity against HBV ayw1 infected in human HepG2(2.2.15) cells assessed as reduction in viral replication by measuring extracellular viral DNA copy number after 6 days by real-time qPCR method; type: functional, cell-based; details: ayw1, HepG2 2.2.15, 144 h
Outline: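 HepG2.2.15 cells (two copies of HBV ayw1 genome), 1.5 × 10^4/well in DMEM with 2% FBS and 380 μg/mL G418. After 16–24 h, compound added in triplicate, medium with compound renewed at day 3. Supernatant collected at day 6, Pronase-treated, and extracellular HBV DNA measured by TaqMan qPCR (precore/core) against an HBV DNA standard curve. EC50/EC90 derived; CC50 by MTS uptake.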

[10] = Cytotoxic activity against HEL cells assessed as reduction in cell proliferation after 3 days by coulter counting method; type: cell-based; details: human
Outline: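 HEL cells seeded at 5 × 10^3/well, grown 24 h, then given compound for 3 days at 37 °C. Cell number counted by Coulter counter. CC50 is 50% reduction of proliferation relative to untreated controls, read from graphic plots.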

[11] = Stability of the compound in pH 1 buffer at 2 mg after 5 hrs by 31P NMR spectroscopy; type: physicochemical; details: pH 1, 5 h
Outline: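 2.0 mg compound in 0.2 mL acetone-d6 plus 0.3 mL pH 1 buffer (equal parts 0.2 M HCl and 0.2 M KCl). In situ 31P NMR (202 MHz) at 37 °C, spectra every 30 min over 14 h.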

[12] = test system: Human immunodeficiency virus 1; test: Antiviral activity against CXCR4-tropic HIV-1 NL4-3 infected in human MT4 cells assessed as inhibition of virus-induced cytopathic effect after 6 days by XTT dye based assay; type: functional, cell-based; details: Human immunodeficiency virus 1, NL4-3, MT4, 144 h; outline: as §2
[13] = Selectivity index, ratio of CC50 for HepG2.2.15 cells to EC50 for HBV ayw1 infected in human HepG2(2.2.15) cells assessed as reduction in viral replication by measuring intracellular viral DNA copy
Outline: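 Run as the HepG2.2.15 6-day assay (triplicate compound, medium with compound renewed at day 3). At the end, total intracellular DNA was isolated from the cells and HBV DNA copy number measured by TaqMan qPCR. EC50/EC90 derived; SI is CC50/EC50.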

[14] = test system: Human immunodeficiency virus 1; test: Potency index, ratio of (S)-9-[3-Fluoro-2-(phosphonomethoxy)propyl]adenine EC50 to compound EC50 for CCR5 tropic HIV1 BaL infected in human TZM-bl cells; type: functional
Human alphaherpesvirus 3 = test: Potency index, ratio of (S)-9-[3-Fluoro-2-(phosphonomethoxy)propyl]adenine EC50 to compound EC50 for thymidine kinase expressing Varicella-Zoster virus Oka; type: functional, strain Oka vaccine
Outline: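 HEL fibroblast monolayers inoculated with 100 CCID50 HCMV (AD-169, Davis) or 20 PFU VZV (TK+ Oka, TK− 07-1). Adsorbed 1–2 h, inoculum removed, then incubated with compound dilutions. HCMV cytopathicity or VZV plaques scored once untreated infected controls reached completion. EC50 is 50% reduction. SI is CC50/EC50, and the potency ratio is the ratio of EC50s.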

Q: Which EC50 [1] does the source give for `CCCCCOC(=O)C[C@H](NP(=O)(CO[C@H](CF)Cn1cnc2c(N)ncnc21)Oc1ccccc1)C(=O)OCCCCC` (some centres not stated) here?
A: 10 nM

Q: And the EC50 [2]?
A: 4 nM

Q: And the CC50 [3]?
A: 33.2 µM

Q: What about the IC50 [4] of the same molecule?
A: 22 nM

Q: And the selectivity ratio [5]?
A: 3320

Q: And the “Ratio CC50/IC50” value [6]?
A: >827

Q: What about the “Ratio CC50/IC50” value [7] of the same molecule?
A: >113

Q: What about the EC50 [8] of the same molecule?
A: 170 nM

Q: And the “Ratio EC50” value [9]?
A: 5.7

Q: And the EC50 (Hepatitis B virus)?
A: 10 nM

Q: And the EC90 (Hepatitis B virus)?
A: 1970 nM

Q: What about the CC50 at 72 h [10] of the same molecule?
A: 1960 nM

Q: What about the Stability [11] of the same molecule?
A: Stable

Q: What about the EC50 [12] of the same molecule?
A: 30 nM

Q: And the “Ratio CC50/EC50” value [13]?
A: 1017

Q: And the “Ratio EC50” value [14]?
A: 1500

Q: What about the “Ratio EC50” value (Human alphaherpesvirus 3) of the same molecule?
A: 2000
